These results are taken from ChEMBL document CHEMBL4270634, “Benzothiazole carbamates and amides as antiproliferative species” (Eur J Med Chem, 2018).

Activity calls are given as the source filed them. No cut-off for these calls is given here.

Data set [1] has as its system NTERA-2-cl-D1. Kind of data set: Inhibition of colony formation in human NT2/D1 cells at IC50 measured after 7 days by crystal violet staining based inverted microscopy relative to control. The class given is functional. A digest of the protocol:
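NT2/D1 cells seeded and treated at once at IC50 concentration. Colonies formed after seven days were stained and counted, expressed as % of untreated colonies. Mean ± SEM, two independent experiments.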

In data set [2] the test system is NTERA-2-cl-D1. Nature of the data set: Induction of apoptosis in floating human NT2/D1 cells at 1 uM after 24 to 48 hrs by Annexin V-FITC/PI staining based flow cytometry. The class given is functional, cell-based. In outline:
(§1)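 NT2/D1 cells were exposed to 1 µM compound for 24 h and 48 h. Floating and adherent cells were harvested and analysed separately by bivariate Annexin V-FITC/PI flow cytometry. Cells were scored as early or late apoptotic.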
For orientation: A flow cytometer gives signals particle by particle.

In data set [3] the test system is NTERA-2-cl-D1. Kind of data set: Induction of apoptosis in adherent human NT2/D1 cells at 1 uM after 24 to 48 hrs by Annexin V-FITC/PI staining based flow cytometry. The class given is functional. A digest of the protocol: as §1
Data set [4] deals with Mus musculus. Kind of data set: Acute toxicity in athymic nude mouse at 100 to 400 mg/kg ip administered as single dose measured after 14 days. The class given is organism-based. The settings on record: in vivo, 336 h. In outline: (§2)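 Single i.p. injection into nontumored female athymic nude mice as an NCI maximum-tolerated-dose acute toxicity assay.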
In data set [5] the test system is NTERA-2-cl-D1. Kind of data set: Induction of cell detachment in human NT2/D1 cells assessed as live floating cells at 1 uM after 24 hrs by trypan blue exclusion assay relative to floating cell number. The class given is functional.
In data set [6] the test system is MCF7. Nature of the data set: Decrease in ROS production in human MCF7 cells at 25 uM measured after 24 hrs by DCFH-DA probe based flow cytometric analysis. The class given is functional. On the set-up: scale not given: the % may be the effect or the level left. In outline:
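MCF-7 cells exposed 24 h at 25 µM. Intracellular ROS measured by flow cytometry with DCFH-DA and compared to untreated control cells.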

For data set [7], the system named is MCF7. Kind of data set: Decrease in ROS production in human MCF7 cells at IC50 measured after 24 to 48 hrs by DCFH-DA probe based flow cytometric analysis. The class given is functional, cell-based.
Data set [8] concerns MCF7. Nature of the data set: Cell cycle arrest in human MCF7 cells assessed as accumulation at G2/M phase at 25 uM after 24 hrs by propidium iodide staining based flow cytometry (reference value: 27.04%). The class given is functional.
In data set [9] the test system is MCF7. Nature of the data set: Effect on cyclin B1 levels in human MCF7 cells at 25 uM after 24 hrs by propidium iodide staining based flow cytometry (reference value: 26.6%). The class given is functional. In outline: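 MCF-7 cells treated 24 h at 25 µM or 30 µM; intracellular cyclin B1 level measured by flow cytometry.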
The test system of data set [10] is MCF7. Kind of data set: Effect on Bcl-2 protein expression level in human MCF7 cells at IC50 measured after 24 hrs by flow cytometric analysis. The class given is functional, cell-based. In outline: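 Bax and Bcl-2 expression in MCF-7 cells quantified by FACS after 24 and 48 h at a single equipotent (IC₅₀) concentration; Bax/Bcl-2 ratio expressed as fold of untreated control.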

Data set [11] deals with MCF7. Kind of data set: Induction of apoptosis in human MCF7 cells assessed as early apoptotic cells at 25 uM after 24 hrs by Annexin V-FITC/PI staining based flow cytometry (reference value: 1.30%). The class given is functional. In outline:
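MCF-7 cells were treated for 24 h at a single concentration (25 µM or 30 µM, depending on compound). Apoptosis was assessed by bivariate Annexin V-FITC/PI flow cytometry, distinguishing early apoptotic from late apoptotic/necrotic cells, against untreated control.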

Data set [12] relates to MCF7. Kind of data set: Cell cycle arrest in human MCF7 cells assessed as accumulation at G0/G1 phase at 25 uM after 48 hrs by propidium iodide staining based flow cytometry (reference value: 48.80%). The class given is functional.
The subject of data set [13] is MCF7. Nature of the data set: Induction of apoptosis in human MCF7 cells assessed as early apoptotic cells at 25 uM after 48 hrs by Annexin V-FITC/PI staining based flow cytometry (reference value: 0.98%). The class given is functional.
The test system of data set [14] is MCF7. Nature of the data set: Induction of apoptosis in human MCF7 cells assessed as necrotic cells at 25 uM after 24 hrs by Annexin V-FITC/PI staining based flow cytometry (reference value: 2.62%). The class given is functional.
Data set [15] deals with MCF7. Nature of the data set: Induction of mitochondrial membrane potential loss in human MCF7 cells at IC50 measured after 24 hrs by Rh123 dye-based flow cytometric analysis. The class given is functional, cell-based. In outline:
(§3)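 Mitochondrial membrane potential was assessed by Rh123 incorporation with flow cytometry and compared with untreated cells.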

The subject of data set [16] is MCF7. Nature of the data set: Cell cycle arrest in human MCF7 cells assessed as accumulation at G2/M phase at 25 uM after 48 hrs by propidium iodide staining based flow cytometry (reference value: 28.03%). The class given is functional.
For data set [17], the system named is MCF7. Kind of data set: Induction of apoptosis in human MCF7 cells assessed as necrotic cells at 25 uM after 48 hrs by Annexin V-FITC/PI staining based flow cytometry (reference value: 0.82%). The class given is functional.
Data set [18] relates to MCF7. Kind of data set: Cell cycle arrest in human MCF7 cells assessed as accumulation at sub-G1 phase at 25 uM after 48 hrs by propidium iodide staining based flow cytometry (reference value: 0.41%). The class given is functional.
The subject of data set [19] is MCF7. Nature of the data set: Induction of apoptosis in human MCF7 cells assessed as decrease in p73 protein expression level at IC50 measured after 24 to 48 hrs by flow cytometric analysis. The class given is functional, cell-based.
For data set [20], the system named is MCF7. Kind of data set: Induction of apoptosis in human MCF7 cells assessed as late apoptotic cells at 25 uM after 48 hrs by Annexin V-FITC/PI staining based flow cytometry (reference value: 2.95%). The class given is functional.
The test system of data set [21] is MCF7. Kind of data set: Induction of apoptosis in human MCF7 cells assessed as increase in Bax protein expression level at IC50 measured after 24 to 48 hrs by flow cytometric analysis. The class given is functional, cell-based.
Data set [22] relates to MCF7. Nature of the data set: Cell cycle arrest in human MCF7 cells assessed as accumulation at G0/G1 phase at 25 uM after 24 hrs by propidium iodide staining based flow cytometry (reference value: 44.23%). The class given is functional.
Data set [23] relates to MCF7. Kind of data set: Cell cycle arrest in human MCF7 cells assessed as accumulation at S phase at 25 uM after 48 hrs by propidium iodide staining based flow cytometry (reference value: 23.07%). The class given is functional.
In data set [24] the test system is Mus musculus. Nature of the data set: Acute toxicity in athymic nude mouse at 50 to 200 mg/kg ip administered as single dose measured after 14 days. The class given is organism-based. As to conditions: in vivo, 336 h. A digest of the protocol:
as §2

Data set [25] relates to MCF7. Kind of data set: Induction of apoptosis in human MCF7 cells assessed as late apoptotic cells at 25 uM after 24 hrs by Annexin V-FITC/PI staining based flow cytometry (reference value: 2.78%). The class given is functional.
In data set [26] the test system is MCF7. Kind of data set: Cell cycle arrest in human MCF7 cells assessed as accumulation at S phase at 25 uM after 24 hrs by propidium iodide staining based flow cytometry (reference value: 28.27%). The class given is functional.
The subject of data set [27] is MCF7. Nature of the data set: Induction of mitochondrial membrane potential loss in human MCF7 cells at IC50 measured after 48 hrs by Rh123 dye-based flow cytometric analysis. The class given is functional. In outline:
as §3

For data set [28], the system named is MCF7. Kind of data set: Cell cycle arrest in human MCF7 cells at 25 uM by propidium iodide staining based flow cytometry. The class given is functional. As to conditions: TDE = time-dependent effect.
The test system of data set [29] is MCF7. Kind of data set: Cell cycle arrest in human MCF7 cells assessed as accumulation at sub-G1 phase at 25 uM after 24 hrs by propidium iodide staining based flow cytometry (reference value: 0.65%). The class given is functional.
Data set [30] has as its system MCF7. Kind of data set: Induction of apoptosis in human MCF7 cells assessed as decrease in Bcl-2 protein expression level at IC50 measured after 48 hrs by flow cytometric analysis. The class given is functional, cell-based.
The subject of data set [31] is MCF7. Nature of the data set: Induction of apoptosis in human MCF7 cells assessed as increase in p53 protein expression level at IC50 measured after 24 to 48 hrs by flow cytometric analysis. The class given is functional, cell-based.

For the molecule `CCCCSc1ccc2nc(NC(=O)OCCC)sc2c1`, the “inhibition (INH)” value with NTERA-2-cl-D1 [1] was determined as 70%. The result with NTERA-2-cl-D1 [2] was Active. The Activity in the data set on NTERA-2-cl-D1 [3] was less than 10%; in the data set with Mus musculus [4], “Non-Toxic”; in the data set on NTERA-2-cl-D1 [5], 61%.
`CCCOC(=O)Nc1nc2ccc(OCC)cc2s1` registered an Activity in the data set on MCF7 [6] of 15%.
`CCCOC(=O)Nc1nc2ccc(SCCC)cc2s1`: the result in the data set with MCF7 [7], with MCF7 [15], with MCF7 [21], in the data set with NTERA-2-cl-D1 [2], in the data set on MCF7 [30] and with MCF7 [31] was Active. Further, the Activity is on record as 40.66% in the data set with MCF7 [8]; 50.8% in the data set with MCF7 [9]; 21% with MCF7 [11]; 18.82% in the data set with MCF7 [12]; 61.06% in the data set with MCF7 [13]; 3.53% with MCF7 [14]. Also, the Activity in the data set on MCF7 [16] came out at 15.25%; in the data set with MCF7 [17] it was 2.61%; in the data set with MCF7 [18] it was 50.4%; with MCF7 [20] it was 7.53%; in the data set on MCF7 [22], 15.62%; in the data set with MCF7 [23], 15.9%. Besides, the Activity with NTERA-2-cl-D1 [3] was less than 10%; in the data set on NTERA-2-cl-D1 [5], 29%; in the data set with Mus musculus [24], “Non-Toxic”; in the data set with MCF7 [25], 4.33%; in the data set on MCF7 [26] it was 19.3%; with MCF7 [27], more than 80%. Further, the Activity result was “Tde” in the data set with MCF7 [28] and 24.58% in the data set on MCF7 [29]. For the same molecule, the result in the data set with MCF7 [10] and in the data set on MCF7 [19] was inactive. Besides, the “inhibition (INH)” value in the data set on NTERA-2-cl-D1 [1] was found to be 40%.
